Measured values reported in ChEMBL document CHEMBL1140069, “In vitro antifungal activity of polyfunctionalized 2-(hetero)arylquinolines prepared through imino Diels-Alder reactions” (2008).
Values after ≈ are worked out from the molar mass of the structure shown.

Legend:
Format in all cases: functional
Cryptococcus neoformans [1] = assay: Antimicrobial activity against Cryptococcus neoformans IM 961951 isolate at 25 ug/ml after 48 hrs
Outline: (§1)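 Clinical Cryptococcus isolates kept on Sabouraud-dextrose agar slopes; inoculum 1–5 × 10³ CFU/mL. Quinoline DMSO stocks were diluted in RPMI-1640 to final 100–6.25 µg/mL, with DMSO ≤2%. An equal volume of inoculum was added (200 µL per well). Run in triplicate.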

Candida tropicalis = assay: Antimicrobial activity against Candida tropicalis C131 isolate at 12.5 ug/ml after 24 hrs
Outline: (§2)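 Percent growth inhibition in 96-well microplates. Compound stocks in DMSO (≤2%) were diluted in RPMI-1640 to final 100–6.25 µg/mL, and 100 µL inoculum was added (final 200 µL). Controls were a growth well (inoculum with matching DMSO, no compound) and a sterility well (no inoculum). Inhibition was calculated against growth and sterility wells.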

Cryptococcus neoformans [2] = assay: Antimicrobial activity against Cryptococcus neoformans IM 983040 isolate at 6.25 ug/ml after 48 hrs; outline: as §1
Cryptococcus neoformans [3] = assay: Antimicrobial activity against Cryptococcus neoformans IM 042074 isolate at 12.5 ug/ml after 48 hrs; outline: as §2
Cryptococcus neoformans [4] = assay: Antimicrobial activity against Cryptococcus neoformans IM 052470 isolate at 6.25 ug/ml after 48 hrs; outline: as §2
Candida albicans [5] = assay: Antimicrobial activity against Candida albicans C130 isolate at 25 ug/ml after 24 hrs
Outline: (§3)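 Growth-inhibition microplate test. Strains are grown on Sabouraud-chloramphenicol agar for 48 h at 30 °C, and inoculum is added to RPMI-1640 containing compound at a final 100–6.25, with DMSO ≤2%. Each strain has a growth control (same DMSO, no compound) and a sterility control.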

Nakaseomyces glabratus = assay: Antimicrobial activity against Candida glabrata C115 isolate at 100 ug/ml after 24 hrs; outline: as §3
Cryptococcus neoformans [6] = assay: Antimicrobial activity against Cryptococcus neoformans IM 972724 isolate at 100 ug/ml after 48 hrs; outline: as §1
Cryptococcus neoformans [7] = assay: Antimicrobial activity against Cryptococcus neoformans IM 983036 isolate at 25 ug/ml after 48 hrs; outline: as §1
Candida albicans [8] = assay: Antimicrobial activity against Candida albicans ATCC 10231 at 50 ug/ml after 24 hrs; conditions: ATCC 10231, 24 h; outline: as §3
Cryptococcus neoformans [9] = assay: Antimicrobial activity against Cryptococcus neoformans ATCC 32264 at 50 ug/ml after 48 hrs; conditions: ATCC 32264, 48 h; outline: as §2
[10] = test system: Trichophyton mentagrophytes; assay: Antifungal activity against Trichophyton mentagrophytes ATCC 9972 after 48 hrs by broth microdilution technique; conditions: ATCC 9972, 48 h
Outline: (§4)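 CLSI broth microdilution: M-27 A2 for yeasts and M-38 A for filamentous fungi. Medium is RPMI-1640 buffered to pH 7.0 with MOPS. Compound is diluted twofold from 250 to 0.98, final DMSO ≤2%. Inoculum is 1–5 × 10³ CFU/mL. Plates are incubated at 35 °C in a moist, dark chamber and read visually at 48 h. MIC100 is the lowest concentration giving total growth inhibition versus drug-free control.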

Cryptococcus neoformans [11] = assay: Antimicrobial activity against Cryptococcus neoformans IM 972751 isolate at 50 ug/ml after 48 hrs; outline: as §1
Cryptococcus neoformans [12] = assay: Antimicrobial activity against Cryptococcus neoformans IM 031631 isolate at 25 ug/ml after 48 hrs; outline: as §2
Candida parapsilosis [13] = assay: Antimicrobial activity against Candida parapsilosis C124 isolate at 25 ug/ml after 24 hrs; conditions: Lodderomyces parapsilosis; outline: as §2
Pichia kudriavzevii [14] = assay: Antimicrobial activity against Candida krusei C117 isolate at 6.25 ug/ml after 24 hrs; outline: as §2
Cryptococcus neoformans [15] = assay: Antimicrobial activity against Cryptococcus neoformans ATCC 32264 at 6.25 ug/ml after 48 hrs; conditions: ATCC 32264, 48 h; outline: as §2
Cryptococcus neoformans [16] = assay: Antimicrobial activity against Cryptococcus neoformans IM 00319 isolate at 100 ug/ml after 48 hrs; outline: as §2
Cryptococcus neoformans [17] = assay: Antimicrobial activity against Cryptococcus neoformans ATCC 32264 at 25 ug/ml after 48 hrs; conditions: ATCC 32264, 48 h; outline: as §2
Cryptococcus neoformans [18] = assay: Antimicrobial activity against Cryptococcus neoformans ATCC 32264 at 100 ug/ml after 48 hrs; conditions: ATCC 32264, 48 h; outline: as §2
Candida parapsilosis [19] = assay: Antimicrobial activity against Candida parapsilosis C124 isolate at 50 ug/ml after 24 hrs; conditions: Lodderomyces parapsilosis; outline: as §2
Candida parapsilosis [20] = assay: Antimicrobial activity against Candida parapsilosis C124 isolate at 100 ug/ml after 24 hrs; conditions: Lodderomyces parapsilosis; outline: as §2
Cryptococcus neoformans [21] = assay: Antimicrobial activity against Cryptococcus neoformans IM 983040 isolate at 50 ug/ml after 48 hrs; outline: as §1
Candida albicans [22] = assay: Antimicrobial activity against Candida albicans C128 isolate at 50 ug/ml after 24 hrs; outline: as §3
Candida albicans [23] = assay: Antimicrobial activity against Candida albicans ATCC 10231 at 25 ug/ml after 24 hrs; conditions: ATCC 10231, 24 h; outline: as §3
Cryptococcus neoformans [24] = assay: Antimicrobial activity against Cryptococcus neoformans IM 052470 isolate at 50 ug/ml after 48 hrs; outline: as §2
Cryptococcus neoformans [25] = assay: Antimicrobial activity against Cryptococcus neoformans IM 00319 isolate at 6.25 ug/ml after 48 hrs; outline: as §2
Candida parapsilosis [26] = assay: Antimicrobial activity against Candida parapsilosis C124 isolate at 6.25 ug/ml after 24 hrs; conditions: Lodderomyces parapsilosis; outline: as §2
Candida albicans [27] = assay: Antimicrobial activity against Candida albicans C129 isolate at 50 ug/ml after 24 hrs; outline: as §3
Cryptococcus neoformans [28] = assay: Antimicrobial activity against Cryptococcus neoformans IM 031706 isolate at 100 ug/ml after 48 hrs; outline: as §2
Cryptococcus neoformans [29] = assay: Antimicrobial activity against Cryptococcus neoformans IM 983036 isolate at 6.25 ug/ml after 48 hrs; outline: as §1
Candida albicans [30] = assay: Antimicrobial activity against Candida albicans C127 isolate at 50 ug/ml after 24 hrs; conditions: C127, 24 h; outline: as §3
Candida albicans [31] = assay: Antimicrobial activity against Candida albicans C129 isolate at 100 ug/ml after 24 hrs; outline: as §3
Aspergillus flavus = assay: Antifungal activity against Aspergillus flavus ATCC 9170 after 48 hrs by broth microdilution technique; conditions: ATCC 9170, 48 h; outline: as §4
Candida albicans [32] = assay: Antimicrobial activity against Candida albicans C126 isolate at 100 ug/ml after 24 hrs; outline: as §3
Cryptococcus neoformans [33] = assay: Antimicrobial activity against Cryptococcus neoformans IM 042074 isolate at 25 ug/ml after 48 hrs; outline: as §2
Cryptococcus neoformans [34] = assay: Antimicrobial activity against Cryptococcus neoformans IM 972724 isolate at 50 ug/ml after 48 hrs; outline: as §1
Pichia kudriavzevii [35] = assay: Antimicrobial activity against Candida krusei C117 isolate at 12.5 ug/ml after 24 hrs; outline: as §2
Candida albicans [36] = assay: Antimicrobial activity against Candida albicans C128 isolate at 25 ug/ml after 24 hrs; outline: as §3
Cryptococcus neoformans [37] = assay: Antimicrobial activity against Cryptococcus neoformans IM 052470 isolate at 25 ug/ml after 48 hrs; outline: as §2
Cryptococcus neoformans [38] = assay: Antimicrobial activity against Cryptococcus neoformans IM 031706 isolate at 50 ug/ml after 48 hrs; outline: as §2
Candida albicans [39] = assay: Antimicrobial activity against Candida albicans C128 isolate at 6.25 ug/ml after 24 hrs; outline: as §3
Cryptococcus neoformans [40] = assay: Antimicrobial activity against Cryptococcus neoformans IM 961951 isolate at 100 ug/ml after 48 hrs; outline: as §2
Candida albicans [41] = assay: Antimicrobial activity against Candida albicans C129 isolate at 25 ug/ml after 24 hrs; outline: as §3

c1ccc2nc(-c3ccncc3)ccc2c1 was tested, and the inhibition at 25 µg/mL (Cryptococcus neoformans [1]) was 78%, the inhibition at 12.5 µg/mL (Candida tropicalis) was 54% and the inhibition at 6.25 µg/mL (Cryptococcus neoformans [2]) was 0%. It also gave an inhibition at 12.5 µg/mL (Cryptococcus neoformans [3]) of 76%, an inhibition at 6.25 µg/mL (Cryptococcus neoformans [4]) of 0% and an inhibition at 25 µg/mL (Candida albicans [5]) of 48%. The inhibition at 100 µg/mL (Nakaseomyces glabratus) was 75%, the inhibition at 100 µg/mL (Cryptococcus neoformans [6]) was 74% and the inhibition at 25 µg/mL (Cryptococcus neoformans [7]) was 45%. It also gave an inhibition at 50 µg/mL (Candida albicans [8]) of 73%, an inhibition at 50 µg/mL (Cryptococcus neoformans [9]) of 100% and an MIC [10] of 50 µg/mL (≈ 242 µM). The inhibition at 50 µg/mL (Cryptococcus neoformans [11]) was 20%, the inhibition at 25 µg/mL (Cryptococcus neoformans [12]) was 57% and the inhibition at 25 µg/mL (Candida parapsilosis [13]) was 0%. It also gave an inhibition at 6.25 µg/mL (Pichia kudriavzevii [14]) of 0%, an inhibition at 6.25 µg/mL (Cryptococcus neoformans [15]) of 83% and an inhibition at 100 µg/mL (Cryptococcus neoformans [16]) of 92%. The inhibition at 25 µg/mL (Cryptococcus neoformans [17]) was 100%, the inhibition at 100 µg/mL (Cryptococcus neoformans [18]) was 100% and the inhibition at 50 µg/mL (Candida parapsilosis [19]) was 5%. For the same compound, the inhibition at 100 µg/mL (Candida parapsilosis [20]) was 55%, the inhibition at 50 µg/mL (Cryptococcus neoformans [21]) was 34% and the inhibition at 50 µg/mL (Candida albicans [22]) was 15%. It also gave an inhibition at 25 µg/mL (Candida albicans [23]) of 63%, an inhibition at 50 µg/mL (Cryptococcus neoformans [24]) of 75% and an inhibition at 6.25 µg/mL (Cryptococcus neoformans [25]) of 12%. For the same compound, the inhibition at 6.25 µg/mL (Candida parapsilosis [26]) was 0%, the inhibition at 50 µg/mL (Candida albicans [27]) was 82% and the inhibition at 100 µg/mL (Cryptococcus neoformans [28]) was 100%. It also gave an inhibition at 6.25 µg/mL (Cryptococcus neoformans [29]) of 0%, an inhibition at 50 µg/mL (Candida albicans [30]) of 65% and an inhibition at 100 µg/mL (Candida albicans [31]) of 85%. For the same compound, the MIC (Aspergillus flavus) was 50 µg/mL (≈ 242 µM), the inhibition at 100 µg/mL (Candida albicans [32]) was 69% and the inhibition at 25 µg/mL (Cryptococcus neoformans [33]) was 87%. The inhibition at 50 µg/mL (Cryptococcus neoformans [34]) was 23%, the inhibition at 12.5 µg/mL (Pichia kudriavzevii [35]) was 0% and the inhibition at 25 µg/mL (Candida albicans [36]) was 0%. The inhibition at 25 µg/mL (Cryptococcus neoformans [37]) was 53%, the inhibition at 50 µg/mL (Cryptococcus neoformans [38]) was 69% and the inhibition at 6.25 µg/mL (Candida albicans [39]) was 0%. For the same compound, the inhibition at 100 µg/mL (Cryptococcus neoformans [40]) was 97% and the inhibition at 25 µg/mL (Candida albicans [41]) was 50%.
